How the values were obtained:
Mus musculus [1] = assay: In vivo inhibition of lung ACE was observed at 60 min after oral administration; type: functional; parameters: concentration or dose not given beside the values
[2] = target: T1, Neprilysin (Mus musculus) (UniProt Q61391); assay: Inhibition of Neutral Endopeptidase activity was measured by using the displacement of [3H]HACBOGly from mouse kidney after 1 hour oral administration; parameters: scale not given: the % may be the effect or the level left
T1 sequence (whole entry): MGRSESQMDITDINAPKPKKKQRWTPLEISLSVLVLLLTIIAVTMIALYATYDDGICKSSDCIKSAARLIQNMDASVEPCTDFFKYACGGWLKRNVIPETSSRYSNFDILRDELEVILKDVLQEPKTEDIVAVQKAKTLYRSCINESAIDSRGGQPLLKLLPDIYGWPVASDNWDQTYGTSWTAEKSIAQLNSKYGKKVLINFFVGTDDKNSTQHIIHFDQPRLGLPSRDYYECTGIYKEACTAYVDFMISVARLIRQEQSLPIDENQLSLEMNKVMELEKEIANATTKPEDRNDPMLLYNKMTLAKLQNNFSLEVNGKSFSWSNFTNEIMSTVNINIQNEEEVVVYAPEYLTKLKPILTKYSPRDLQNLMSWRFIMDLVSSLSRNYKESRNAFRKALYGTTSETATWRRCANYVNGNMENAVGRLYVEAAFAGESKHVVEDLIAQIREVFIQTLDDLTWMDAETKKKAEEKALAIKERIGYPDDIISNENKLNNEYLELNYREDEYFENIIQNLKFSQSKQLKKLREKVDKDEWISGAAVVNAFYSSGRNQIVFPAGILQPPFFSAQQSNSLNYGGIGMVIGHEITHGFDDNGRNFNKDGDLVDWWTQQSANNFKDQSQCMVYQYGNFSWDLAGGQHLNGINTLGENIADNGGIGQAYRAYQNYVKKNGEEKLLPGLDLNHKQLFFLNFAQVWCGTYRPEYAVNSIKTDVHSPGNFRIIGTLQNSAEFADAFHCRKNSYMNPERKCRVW
Method in brief: (§1)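 Mice dosed orally at 2.6 X 10-6 mol/kg in 10% ethanol/10% cremophor/80% water. [3H]HACBOGly (1 uCi) injected iv at intervals after dosing. Kidneys taken 15 min later, homogenized in 50 mM Tris-HCl pH 7.4 at 4 °C and filtered, radioactivity counted. Inhibition expressed as percent displacement versus control. Nonspecific binding defined with coinjected retrothiorphan (10.000 eq).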

[3] = target: T2, Angiotensin-converting enzyme (Mus musculus) (UniProt P09470); assay: In vivo inhibition of lung ACE was observed at 120 min after oral administration of the compound; type: functional, organism-based; parameters: concentration or dose not given beside the values
T2 sequence (whole entry): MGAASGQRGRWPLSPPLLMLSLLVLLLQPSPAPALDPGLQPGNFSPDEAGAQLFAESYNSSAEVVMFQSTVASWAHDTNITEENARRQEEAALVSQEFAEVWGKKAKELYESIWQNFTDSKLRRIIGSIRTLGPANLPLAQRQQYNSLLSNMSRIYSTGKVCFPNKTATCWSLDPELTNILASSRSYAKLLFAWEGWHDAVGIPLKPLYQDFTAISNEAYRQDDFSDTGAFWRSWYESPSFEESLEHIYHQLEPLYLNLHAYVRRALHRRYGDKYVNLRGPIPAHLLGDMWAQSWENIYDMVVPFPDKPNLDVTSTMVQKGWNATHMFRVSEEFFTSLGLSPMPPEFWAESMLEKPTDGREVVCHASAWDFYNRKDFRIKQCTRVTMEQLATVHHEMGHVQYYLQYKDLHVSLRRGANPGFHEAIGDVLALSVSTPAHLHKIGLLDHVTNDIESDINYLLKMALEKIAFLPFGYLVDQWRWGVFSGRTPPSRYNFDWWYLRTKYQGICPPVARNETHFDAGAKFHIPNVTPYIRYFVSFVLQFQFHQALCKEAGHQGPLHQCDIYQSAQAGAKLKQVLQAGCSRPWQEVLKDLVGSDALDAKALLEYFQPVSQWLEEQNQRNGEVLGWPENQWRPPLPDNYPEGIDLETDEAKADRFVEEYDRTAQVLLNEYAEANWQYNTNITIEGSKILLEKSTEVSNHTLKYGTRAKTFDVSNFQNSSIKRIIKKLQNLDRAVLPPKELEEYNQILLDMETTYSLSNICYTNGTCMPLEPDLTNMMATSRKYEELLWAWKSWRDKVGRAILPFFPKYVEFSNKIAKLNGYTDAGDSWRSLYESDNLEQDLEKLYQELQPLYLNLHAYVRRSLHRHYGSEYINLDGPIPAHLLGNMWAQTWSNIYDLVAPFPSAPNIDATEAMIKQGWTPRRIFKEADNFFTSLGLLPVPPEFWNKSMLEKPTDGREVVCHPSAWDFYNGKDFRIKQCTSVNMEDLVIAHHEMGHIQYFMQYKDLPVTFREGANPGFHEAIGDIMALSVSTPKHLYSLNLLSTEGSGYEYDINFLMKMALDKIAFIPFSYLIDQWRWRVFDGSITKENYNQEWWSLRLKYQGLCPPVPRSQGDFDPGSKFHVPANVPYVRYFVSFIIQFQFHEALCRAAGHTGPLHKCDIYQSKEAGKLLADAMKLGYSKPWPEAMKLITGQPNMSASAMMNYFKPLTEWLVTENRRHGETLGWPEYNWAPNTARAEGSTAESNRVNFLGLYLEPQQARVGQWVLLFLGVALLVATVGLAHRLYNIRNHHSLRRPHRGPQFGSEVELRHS

[4] = target: T2, Angiotensin-converting enzyme (Mus musculus); assay: In vivo inhibition of lung ACE was observed at 240 min after oral administration of the compound; type: functional, organism-based; parameters: concentration or dose not given beside the values
[5] = target: T2, Angiotensin-converting enzyme (Mus musculus); assay: In vivo inhibition of lung ACE was observed at 30 min after oral administration of the compound; type: organism-based; parameters: concentration or dose not given beside the values
[6] = target: T1, Neprilysin (Mus musculus); assay: Inhibition of Neutral Endopeptidase activity was measured by using the displacement of [3H]HACBOGly from mouse kidney after 16h oral administration; parameters: scale not given: the % may be the effect or the level left; method in brief: as §1
[7] = target: T1, Neprilysin (Mus musculus); assay: Inhibition of Neutral Endopeptidase activity was measured by using the displacement of [3H]HACBOGly from mouse kidney after 4 hr oral administration; parameters: scale not given: the % may be the effect or the level left; method in brief: as §1
[8] = target: T1, Neprilysin (Mus musculus); assay: Inhibition of Neutral Endopeptidase activity was measured by using the displacement of [3H]HACBOGly from mouse kidney after 8 hr oral administration; parameters: scale not given: the % may be the effect or the level left; method in brief: as §1
[9] = target: T1, Neprilysin (Mus musculus); assay: Inhibition of Neutral Endopeptidase activity was measured by using the displacement of [3H]HACBOGly from mouse kidney after 2 hr oral administration; parameters: scale not given: the % may be the effect or the level left; method in brief: as §1
Mus musculus [10] = assay: Time course of the in vivo inhibition (percent of control) of lung ACE was observed at 30 min after oral administration of the compound; type: functional; parameters: scale not given: the % may be the effect or the level left
[11] = target: T2, Angiotensin-converting enzyme (Mus musculus); assay: Inhibition of lung Angiotensin Converting Enzyme (ACE) in mouse at a dose of 2.6*10e-5 mol/kg after 20 min oral administration
Method in brief: (§2)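 Prescreen in mice: single oral dose of 2.6 X 10-5 mol/kg of prodrug (thioacetyl and benzyl ester protected, tested as stereoisomer mixtures). Inhibition of binding of a tritiated ACE probe to lung measured 20 and 60 min after dosing. Mean ± SEM of three experiments, three mice each.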

Mus musculus [12] = assay: (§3) In vivo inhibition of lung Angiotensin I converting enzyme in mouse at a dose of 2.6*10e-5 mol/kg after 60 min oral administration; type: functional; method in brief: as §2
[13] = target: T2, Angiotensin-converting enzyme (Mus musculus); assay: as §3; type: organism-based; method in brief: as §2

Structure (SMILES)	Control (Mus musculus [1]) [%]	Control [2] [%]	Control [3] [%]	Control [4] [%]	Control [5] [%]	Control [6] [%]	Control [7] [%]	Control [8] [%]	Control [9] [%]	Control (Mus musculus [10]) [%]	inhibition [11] [%]	Inhibition (Mus musculus [12]) [%]	inhibition [13] [%]
C[C@H](NC(=O)[C@@H](CSC(=O)C12CC3CC(CC(C3)C1)C2)[C@@H](C)c1ccccc1)C(=O)O	54	100	42	37	72	10	100	94	100				
CC(=O)SCC(C(=O)N[C@@H](C)C(=O)OCc1ccccc1)C(C)c1ccccc1 (some centres not stated)	46		21	2						41	54	44	
CC(=O)SCC(C(=O)NCC(=O)OCc1ccccc1)C(C)c1ccccc1 (configuration not stated)											36		43
